Test results from ChEMBL document CHEMBL4229360, “Antimalarial agents against both sexual and asexual parasites stages: structure-activity relationships and biological studies of the Malaria Box compound 1-[5-(4-bromo-2-chlorophenyl)furan-2-yl]-N-[(piperidin-4-yl)methyl]methanamine (MMV019918) and analogues” (Eur J Med Chem, 2018).
pIC50: −log10 of the molar value. The source made the active and inactive calls. No cut-off for these calls is given here.

Legend:
[1] = tested on: Plasmodium falciparum; assay: Gametocytocidal activity against Plasmodium falciparum NF54 HGL gametocytes assessed as inhibition of parasite viability after 72 hrs by ONE-Glo reagent based luminescence assay; format: functional, organism-based
Procedure, shortened: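 NF54 gametocytes raised in 5% haematocrit RPMI1640/10% human serum, with 50 mM NAG on days 4–9. Mainly stage IV gametocytes isolated on day 11 by Percoll gradient and seeded at 5000 cells/well, final DMSO 0.1%. Incubated 72 h at 37 °C, 3% O2, 4% CO2; viability by ONE-Glo luminescence.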

[2] = Cardiotoxicity in Langendorff perfused Wistar rat heart assessed as cycle length interval time at 3 uM by electrocardiography (reference value: 217.15 to 242.23 milliseconds); format: toxicity, tissue-based
[3] = Cardiotoxicity in Langendorff perfused Wistar rat heart assessed as frequency of heart rate at 1 uM by electrocardiography (reference value: 247.05 to 275.90 bpm); format: toxicity, tissue-based
[4] = Cardiotoxicity in Langendorff perfused Wistar rat heart assessed as frequency of heart rate at 0.1 uM by electrocardiography (reference value: 247.05 to 275.90 bpm); format: toxicity, tissue-based
[5] = Cardiotoxicity in Langendorff perfused Wistar rat heart assessed as PQ interval time at 3 uM by electrocardiography (reference value: 41.13 to 42.63 milliseconds); format: toxicity, tissue-based
[6] = Cardiotoxicity in Langendorff perfused Wistar rat heart assessed as QRS interval time at 3 uM by electrocardiography (reference value: 13.31 to 14.35 milliseconds); format: toxicity, tissue-based
[7] = Cardiotoxicity in Langendorff perfused Wistar rat heart assessed as PQ interval time at 0.1 uM by electrocardiography (reference value: 41.13 to 42.63 milliseconds); format: toxicity, tissue-based
[8] = tested on: Plasmodium falciparum; assay: Antiplasmodial activity against chloroquine-resistant Plasmodium falciparum W2 after 72 hrs by lactate dehydrogenase assay; format: functional, organism-based; conditions: W2, 72 h
Procedure, shortened: (§1)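 Asynchronous blood-stage cultures at 1–1.5% parasitemia and 1% final hematocrit in human A+ RBCs, RPMI 1640 with 1% AlbuMax, hypoxanthine, HEPES and glutamine. Serial dilutions from DMSO stocks, final DMSO <1%. Incubated 72 h at 37 °C under 1% O₂/5% CO₂. IC50 is the mean of ≥3 experiments in duplicate.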

[9] = Cardiotoxicity in Langendorff perfused Wistar rat heart assessed as coronary perfusion pressure at 0.1 to 10 uM; format: toxicity, tissue-based
[10] = tested on: Plasmodium falciparum; assay: Gametocytocidal activity against Plasmodium falciparum 3D7 elo1-pfs16-CBG99 late-stage (4 to 5) gametocytes assessed as inhibition of parasite viability after 72 hrs by luciferase reporter assay; format: functional, organism-based; conditions: 3D7 elo1-pfs16-CBG99, 72 h
Procedure, shortened: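 Transgenic 3D7elo1-pfs16-CBG99 gametocytes express CBG99 luciferase from the pfs16 promoter. Stage IV–V gametocytes (Giemsa-checked) were exposed at day 8–10 after NAG addition to serial dilutions in complete medium for 72 h. Samples at 2% haematocrit were then mixed 1:1 with D-luciferin (1 mM, pH 5.5 citrate) for 10 min and luminescence was read. IC50 came from non-linear regression, mean of ≥3 experiments in duplicate.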

[11] = tested on: Plasmodium berghei; assay: (§2) Antimalarial activity against liver stage form of mCherry expressing Plasmodium berghei ANKA sporozoites infected in mouse primary hepatocytes assessed as inhibition of detached cell formation rate at 0.0625 to 4 uM administered 2 hrs post infection and measured after 48 hrs post infection with medium change at 24 hrs post infection by fluorescent microscopic analysis; format: functional, organism-based
Procedure, shortened: (§3)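 Parasite number and size in unfixed cells by automated microscopy at 48 hpi. Detached cells collected at 65 hpi, counted by fluorescence microscopy, expressed as % of 48 h parasite number. n = 4; one-way ANOVA with Dunnett's test.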

[12] = Cardiotoxicity in Langendorff perfused Wistar rat heart assessed as cycle length interval time at 1 uM by electrocardiography (reference value: 217.15 to 242.23 milliseconds); format: toxicity, tissue-based
[13] = tested on: Plasmodium falciparum; assay: Antiplasmodial activity against chloroquine-sensitive Plasmodium falciparum D10 after 72 hrs by lactate dehydrogenase assay; format: functional, organism-based; conditions: D10, 72 h; procedure, shortened: as §1
[14] = molecular target: Voltage-dependent L-type calcium channel subunit alpha-1C (Rattus norvegicus, UniProt P22002); assay: Inhibition of CaV1.2 channel in rat tail artery myocytes assessed as reduction in Ba2+ current at 30 uM at -50 mV holding potential by whole-cell patch-clamp assay; format: cell-based
Sequence of Voltage-dependent L-type calcium channel subunit alpha-1C (P22002 whole entry): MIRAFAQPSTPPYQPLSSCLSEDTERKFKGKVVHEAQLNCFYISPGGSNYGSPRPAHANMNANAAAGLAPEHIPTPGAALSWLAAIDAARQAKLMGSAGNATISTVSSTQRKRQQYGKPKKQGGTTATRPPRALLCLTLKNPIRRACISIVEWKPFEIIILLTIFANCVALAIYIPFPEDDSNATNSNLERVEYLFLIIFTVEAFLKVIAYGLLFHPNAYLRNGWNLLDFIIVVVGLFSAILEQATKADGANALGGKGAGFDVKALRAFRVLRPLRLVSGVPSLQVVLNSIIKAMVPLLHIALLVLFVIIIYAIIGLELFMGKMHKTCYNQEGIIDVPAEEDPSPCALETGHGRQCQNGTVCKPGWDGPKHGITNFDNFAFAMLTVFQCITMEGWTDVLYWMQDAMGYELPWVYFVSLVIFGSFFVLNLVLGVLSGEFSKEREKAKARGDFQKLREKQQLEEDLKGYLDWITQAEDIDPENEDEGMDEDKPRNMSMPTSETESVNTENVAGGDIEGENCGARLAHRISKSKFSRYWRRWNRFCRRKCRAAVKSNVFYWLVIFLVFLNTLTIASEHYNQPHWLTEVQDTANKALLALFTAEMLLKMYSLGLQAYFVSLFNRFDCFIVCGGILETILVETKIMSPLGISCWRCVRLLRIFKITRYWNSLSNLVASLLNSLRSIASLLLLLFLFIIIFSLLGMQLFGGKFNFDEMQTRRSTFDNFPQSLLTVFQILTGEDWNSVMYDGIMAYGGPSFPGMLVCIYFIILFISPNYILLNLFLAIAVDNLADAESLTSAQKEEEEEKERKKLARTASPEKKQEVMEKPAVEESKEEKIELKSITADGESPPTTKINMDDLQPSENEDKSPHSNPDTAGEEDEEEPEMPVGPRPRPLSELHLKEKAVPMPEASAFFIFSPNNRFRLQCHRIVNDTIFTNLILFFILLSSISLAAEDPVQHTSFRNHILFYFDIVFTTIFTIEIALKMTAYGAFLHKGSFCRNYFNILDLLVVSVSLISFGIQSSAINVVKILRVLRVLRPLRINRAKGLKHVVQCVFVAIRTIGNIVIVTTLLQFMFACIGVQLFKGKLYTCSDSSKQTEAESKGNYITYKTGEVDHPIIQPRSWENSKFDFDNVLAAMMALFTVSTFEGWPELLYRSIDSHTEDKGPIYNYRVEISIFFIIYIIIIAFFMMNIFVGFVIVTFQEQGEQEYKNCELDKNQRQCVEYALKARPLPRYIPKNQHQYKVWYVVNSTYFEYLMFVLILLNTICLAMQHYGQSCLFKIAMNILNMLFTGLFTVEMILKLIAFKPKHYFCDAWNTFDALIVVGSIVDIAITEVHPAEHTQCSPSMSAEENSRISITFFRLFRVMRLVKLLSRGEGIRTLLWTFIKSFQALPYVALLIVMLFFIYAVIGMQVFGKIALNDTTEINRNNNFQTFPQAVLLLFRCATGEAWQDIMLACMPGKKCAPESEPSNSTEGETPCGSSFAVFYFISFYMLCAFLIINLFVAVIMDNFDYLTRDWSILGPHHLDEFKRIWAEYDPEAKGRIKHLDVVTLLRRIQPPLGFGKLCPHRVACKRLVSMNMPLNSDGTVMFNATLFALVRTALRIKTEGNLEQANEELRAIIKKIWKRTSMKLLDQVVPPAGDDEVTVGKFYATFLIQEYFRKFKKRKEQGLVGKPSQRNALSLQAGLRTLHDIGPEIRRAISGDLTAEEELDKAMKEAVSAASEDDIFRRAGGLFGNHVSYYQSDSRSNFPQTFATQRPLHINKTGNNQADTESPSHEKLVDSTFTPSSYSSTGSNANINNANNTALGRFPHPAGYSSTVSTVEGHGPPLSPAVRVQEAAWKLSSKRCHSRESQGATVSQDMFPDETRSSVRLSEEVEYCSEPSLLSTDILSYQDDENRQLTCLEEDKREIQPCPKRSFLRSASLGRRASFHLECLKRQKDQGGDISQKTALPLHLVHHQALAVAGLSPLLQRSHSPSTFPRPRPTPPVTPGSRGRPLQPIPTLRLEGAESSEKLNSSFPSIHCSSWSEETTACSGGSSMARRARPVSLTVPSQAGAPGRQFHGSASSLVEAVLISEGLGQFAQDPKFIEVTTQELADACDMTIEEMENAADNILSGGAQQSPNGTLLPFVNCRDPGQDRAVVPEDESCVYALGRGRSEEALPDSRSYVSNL
Procedure, shortened: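 Freshly isolated rat tail artery smooth muscle cells (collagenase digestion), whole-cell patch clamp at 20–22 °C. External solution: 5 mM Ba2+, 30 mM TEA; Cs+-based internal solution, pH 7.4. Currents from 250-ms pulses to 0 mV from Vh −50 mV at 0.067 Hz, after 7–10 min stabilisation. Leak corrected with 10 μM nifedipine. Peak current as % of control; n = 3–6 cells from ≥3 animals.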

[15] = Cardiotoxicity in Langendorff perfused Wistar rat heart assessed as QTc interval time at 10 uM by electrocardiography (reference value: 76.45 to 80.07 milliseconds); format: toxicity, tissue-based
[16] = tested on: Plasmodium falciparum; assay: Antiplasmodial activity against asexual blood stage Plasmodium falciparum NF54 after 72 hrs by SYBR green-based fluorometric analysis; format: functional, organism-based; conditions: NF54, 72 h
Procedure, shortened: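 Asexual NF54 seeded at 0.83% parasitaemia, 1.5% haematocrit, in RPMI1640 with 10% human serum. Serial dilutions, final DMSO 0.1%. Incubated 72 h at 37 °C under 3% O2, 4% CO2, then read by SYBR Green fluorescence.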

[17] = Cardiotoxicity in Langendorff perfused Wistar rat heart assessed as reduction of left ventricular pressure; format: toxicity, tissue-based
[18] = tested on: Plasmodium berghei; assay: as §2, with “reduction in parasite size” for “inhibition of detached cell formation rate”; format: functional, organism-based; procedure, shortened: as §3
[19] = tested on: Plasmodium falciparum; assay: Antiplasmodial activity against gametocytes of Plasmodium falciparum NF54 infected in Anopheles mosquitoes assessed as decrease in infection intensity measured at baseline infection intensity of 30 oocysts/midgut pre-treated with compound for 24 hrs before feeding and measured 8 days post infection by standard membrane feeding assay; format: functional, organism-based
Procedure, shortened: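 NF54-HGL luciferase-reporter gametocytes were pre-incubated with compound for 24 h, then membrane-fed to Anopheles mosquitoes. Infection was read by luminescence 8 d post-infection, with 24 mosquitoes analysed per feed and each feed done in duplicate. IC50 was derived for infection intensity and for prevalence at a baseline of 30 oocysts/midgut.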

[20] = Cardiotoxicity in Langendorff perfused Wistar rat heart assessed as QTc interval time at 1 uM by electrocardiography (reference value: 76.45 to 80.07 milliseconds); format: toxicity, tissue-based
[21] = Cardiotoxicity in Langendorff perfused Wistar rat heart assessed as QTc interval time at 0.1 uM by electrocardiography (reference value: 76.45 to 80.07 milliseconds); format: toxicity, tissue-based
[22] = Cardiotoxicity in Langendorff perfused Wistar rat heart assessed as QTc interval time at 3 uM by electrocardiography (reference value: 76.45 to 80.07 milliseconds); format: toxicity, tissue-based

SMILES: Clc1ccc(-c2ccc(CNCC3CCNCC3)o2)c(-c2ccccc2)c1
- pIC50 [1]: 7.37
- Time [2]: 216.73 ms
- Activity [3]: 275.47 bpm
- Activity [4]: 276.19 bpm
- Time [5]: 45.47 ms
- Time [6]: 14.65 ms
- Time [7]: 41.24 ms
- pIC50 [8]: 5.62
- Activity [9]: Non-Toxic
- pIC50 [10]: 5.85
- Activity [11]: inactive
- Time [12]: 217.02 ms
- pIC50 [13]: 6.06
- inhibition (INH) [14]: Active
- Time [15]: 83.77 ms
- pIC50 [16]: 6.17
- Activity [17]: Dose-dependent effect
- Activity [18]: inactive
- pIC50 [19]: 6.68
- Time [20]: 77.21 ms
- Time [21]: 74.92 ms
- Time [22]: 78.56 ms
